Activity calls are given as the source filed them.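 The calls were made as follows, unless noted: active = viability at or under a set limit in both replicates, limit being median viability minus 3 SD (cut at about 48% in these data, passing the limit was not always enough); inconclusive = at or under the limit in just one replicate; inactive = at or above the limit in both replicates.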
Legend:
[1] = Her2 expression decrease, cell viability multiplex – SKBR3 breast tumor cells, AlphaScreen, ATP viability, primary screen (AID 461;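 active = Her2 level under about 52% in both replicate screens, with viability over 70% of control, limit read from the data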;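 as to Her2 level: lower value means less Her2 protein in the cells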;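 as to viability: percent of carrier control wells set as 100% viability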); conditions: SKBR3 Her2 protein level, 18-24 h, measured here: SKBR3 viability, ATP luminescence, at 10 µM
[2] = target: Receptor tyrosine-protein kinase erbB-2 (Homo sapiens) (UniProt P04626); assay: as above; conditions: 18-24 h, at 10 µM, stronger effect = lower value
Receptor tyrosine-protein kinase erbB-2 (Homo sapiens), sequence (P04626 whole entry, looked up): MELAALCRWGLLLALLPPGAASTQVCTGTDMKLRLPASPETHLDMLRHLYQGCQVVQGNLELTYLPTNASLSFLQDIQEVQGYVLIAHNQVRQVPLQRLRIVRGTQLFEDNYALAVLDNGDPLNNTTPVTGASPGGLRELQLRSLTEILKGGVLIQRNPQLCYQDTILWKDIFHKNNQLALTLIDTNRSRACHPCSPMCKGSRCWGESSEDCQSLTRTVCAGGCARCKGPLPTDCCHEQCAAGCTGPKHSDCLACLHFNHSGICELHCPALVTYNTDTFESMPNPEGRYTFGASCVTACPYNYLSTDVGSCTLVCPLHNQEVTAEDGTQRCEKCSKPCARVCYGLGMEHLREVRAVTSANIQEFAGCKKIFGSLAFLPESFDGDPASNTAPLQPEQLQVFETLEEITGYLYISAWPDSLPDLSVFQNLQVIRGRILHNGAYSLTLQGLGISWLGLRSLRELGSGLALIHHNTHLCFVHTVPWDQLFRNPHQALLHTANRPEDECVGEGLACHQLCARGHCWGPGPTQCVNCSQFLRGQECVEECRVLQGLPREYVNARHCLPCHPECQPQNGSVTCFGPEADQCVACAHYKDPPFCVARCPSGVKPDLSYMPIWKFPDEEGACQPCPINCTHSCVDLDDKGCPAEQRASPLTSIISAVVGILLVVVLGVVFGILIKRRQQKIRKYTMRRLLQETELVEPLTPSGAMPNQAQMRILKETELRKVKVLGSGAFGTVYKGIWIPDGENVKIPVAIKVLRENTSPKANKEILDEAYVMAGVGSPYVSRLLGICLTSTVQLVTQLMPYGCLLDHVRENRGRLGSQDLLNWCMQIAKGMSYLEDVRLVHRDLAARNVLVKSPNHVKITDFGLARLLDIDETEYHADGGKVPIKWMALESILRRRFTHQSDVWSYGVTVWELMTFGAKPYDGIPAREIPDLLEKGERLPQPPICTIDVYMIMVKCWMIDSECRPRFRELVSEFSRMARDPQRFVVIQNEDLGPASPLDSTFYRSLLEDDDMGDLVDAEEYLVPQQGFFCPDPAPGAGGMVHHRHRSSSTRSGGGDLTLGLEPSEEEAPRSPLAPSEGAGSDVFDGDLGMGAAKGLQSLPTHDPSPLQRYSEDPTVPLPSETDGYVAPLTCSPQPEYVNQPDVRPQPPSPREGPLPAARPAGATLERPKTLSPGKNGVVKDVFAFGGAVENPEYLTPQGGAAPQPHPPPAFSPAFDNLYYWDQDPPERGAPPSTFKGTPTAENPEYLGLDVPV

[3] = reduced viability of SK-BR-3 breast cancer cells – cell-based, 24 h, human, pilot screen (AID 572;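 active = viability at or below 10% of carrier control in both of two separate runs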;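 also: compound exposure lasted between 18 and 24 h rather than exactly 24 h; 100% = carrier-treated control wells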); conditions: SK-BR-3 viability, CellTiter-Glo luminescence, at 10 µM, stronger effect = lower value
[4] = HUVEC growth inhibition – cell-based, human, primary screen (AID 575;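 active = viability at or below 30% in both replicate assays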;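 also: 100% = median of untreated cell wells with 0.1% DMSO on each plate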); conditions: HUVEC proliferation, CellTiter-Glo luminescence, 72 h; at 10 µM; stronger effect = lower value
Method in brief: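 Test system: HUVEC primary cells. Quantity: 1250 endothelial cells in each well. Dosing: single-point 10 µM, DMSO 0.1% final. Incubation: 72 h treatment at 37 °C. Measured by: CTG luminescence. Control set: DMSO cell controls and MePR drug controls. Plate: collagen-coated 384-well format.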

[5] = H69AR cell proliferation blockers – human, duplicate replicates, primary screen (AID 580); conditions: H69AR lung tumor cells viability, ATP luminescence, 72 h; at 10 µM; stronger effect = lower value;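 also: 100% = mean luminescence of untreated wells and 0% = no signal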
[6] = MRP1 drug-resistance reversers in H69AR cells – cell-based, doxorubicin co-treatment, pilot screen (AID 601;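 active = viability loss from added drug above about 55%, and viability with drug at most 40%, in both replicates, limit read from the data, passing the limit was not always enough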); conditions: CellTiter-Glo, 72 h, at 10 µM; for differential viability (reversal): stronger effect = higher value
[7] = yeast transport mutant growth inhibition pilot in 384-well plates, post-Golgi transport modulator project (AID 636; in the data active = inhibition above about 31%); conditions: absorbance 615 nm, about 18 h, stronger effect = higher value
[8] = growth suppression of yeast trafficking mutant, preliminary HTS, modulators of trafficking downstream of Golgi apparatus project, 1536-format plate, OD 615 nm (AID 637; in the data active = inhibition above about 30%); conditions: yeast transport mutant growth, absorbance 615 nm, 18 h; stronger effect = higher value
[9] = H69AR cells + 2 uM doxorubicin, measured here: viability with 2 uM doxorubicin, stronger effect = lower value
[10] = H69AR cells, compound alone cytotoxicity

SMILES | viability [1] | Her2 level [2] | viability [3] | viability [4] | viability [5] | differential viability (reversal) ([6]; H69AR cells + 2 uM doxorubicin) | viability [6, 9] | viability [6, 10] | inhibition [7] | inhibition [8]
CC(C)OP(=O)(c1ccc(N(C)C)cc1)C(O)c1ccccc1F (stereo not given) | 128% | 113% (inactive) | 128% (inactive) | 103% (inactive) | 106% (inactive) | 19% (inactive) | 87.5% | 106% | -4.93% (inactive) | 3.06% (inactive)
CCOC(=O)CSc1nc2cc(C(=O)N3CCC(C(N)=O)CC3)ccc2c(=O)n1-c1ccccc1 | 98% | 95% (inactive) | 98% (inactive) | 76.5% (inactive) | 100% (inactive) | 7.63% (inactive) | 92.4% | 100% | -3.95% (inactive) | -4.17% (inactive)
O=C(C1=C(O)C(=O)N(Cc2ccccc2)C1c1ccncc1)c1ccco1 (stereo not given) | 97.5% | 111% (inactive) | 97.5% (inactive) | 109% (inactive) | 104% (inactive) | 3.21% (inactive) | 101% | 104% | -0.26% (inactive) | -5.33% (inactive)
CCn1c(CSc2nnc(-c3cccnc3)n2-c2ccccc2C)nc2cc(C(=O)O)ccc21 | 95.5% | 109% (inactive) | 95.5% (inactive) | 94% (inactive) | 99.1% (inactive) | 11.4% (inactive) | 87.8% | 99.1% | -3.56% (inactive) | -7.3% (inactive)
CCCn1c(SCC(=O)Nc2cc(C)on2)nc2c1c(=O)n(C)c(=O)n2C | 100% | 118% (inactive) | 100% (inactive) | 87% (inactive) | 100% (inactive) | 15.7% (inactive) | 84.6% | 100% | 0% (inactive) | -4.19% (inactive)
Fc1cccc2sc(Nc3nnc(-c4ccco4)o3)nc12 | 109% | 37% (active) | 109% (inactive) | 57.3% (inactive) | 41.2% (active) | -21.4% (inactive) | 62.6% | 41.2% | -0.4% (inactive) | 0% (inactive)
COCCOC(=O)c1cc(C(=O)c2cc(F)ccc2O)coc1=N | 83.5% | 82.5% (inactive) | 83.5% (inactive) | 92% (inactive) | 91.1% (inactive) | -3.97% (inactive) | 95.1% | 91.1% | -1.56% (inactive) | -5.08% (inactive)
COCCn1c(C)c(C(=O)O)sc1=S | 99% | 118% (inactive) | 99% (inactive) | 108% (inactive) | 104% (inactive) | 12.4% (inactive) | 91.3% | 104% | 0.79% (inactive) | -6.5% (inactive)
O=C(CSc1nc2cc(Cl)ccc2s1)N1CCN(C(=O)c2ccco2)CC1 | 91% | 84.5% (inactive) | 91% (inactive) | 91.6% (inactive) | 100% (inactive) | 0.815% (inactive) | 99.5% | 100% | -3.87% (inactive) | 0.97% (inactive)
Cc1ccc(C)c(N2CCN(Cc3nnnn3C3CCCCC3)CC2)c1 | 94% | 91% (inactive) | 94% (inactive) | 78.1% (inactive) | 71% (inactive) | -9.05% (inactive) | 80% | 71% | -3.25% (inactive) | 3.49% (inactive)
COc1ccccc1C1/C(=C(/O)c2ccccc2)C(=O)C(=O)N1CC(C)C (stereo not given) | 104% | 89.5% (inactive) | 104% (inactive) | 81.4% (inactive) | 82.1% (inactive) | -2.33% (inactive) | 84.4% | 82.1% | -2.47% (inactive) | 5.24% (inactive)
COc1ccccc1C1C(C#N)=C(N)Oc2cc(C)n(Cc3ccccn3)c(=O)c21 (stereo not given) | 108% | 133% (inactive) | 108% (inactive) | 93.9% (inactive) | 90.2% (inactive) | -2.41% (inactive) | 92.6% | 90.2% | -0.66% (inactive) | -6.94% (inactive)
COc1c2ccoc2nc2c(OC)c(OCC(O)C(C)(C)O)ccc12 (stereo not given) | 100% | 97.5% (inactive) | 100% (inactive) | 94.4% (inactive) | 95.4% (inactive) | 2.17% (inactive) | 93.2% | 95.4% | -2.8% (inactive) | 3.39% (inactive)
COc1cc(NC(=O)c2ccc(COCC(F)(F)F)o2)cc(OC)c1OC | 95% | 84% (inactive) | 95% (inactive) | 92.8% (inactive) | 99.6% (inactive) | 20.1% (inactive) | 79.5% | 99.6% | -1.45% (inactive) | 2.58% (inactive)
CC(C)C(C(=O)Nc1ccc2c(c1)OCO2)N1C(=O)c2ccccc2C1=O (stereo not given) | 122% | 92% (inactive) | 122% (inactive) | 94.3% (inactive) | 96.1% (inactive) | 2.06% (inactive) | 94.1% | 96.1% | -4.03% (inactive) | 1.15% (inactive)
COC(=O)c1oc2ccc(OC)cc2c1N | 107% | 88% (inactive) | 107% (inactive) | 82.4% (inactive) | 100% (inactive) | 13.9% (inactive) | 86.2% | 100% | -2.53% (inactive) | -4.84% (inactive)

SMILES | viability [1] | Her2 level [2] | viability [3] | viability [4] | viability [5] | differential viability (reversal) ([6]; H69AR cells + 2 uM doxorubicin) | viability [6, 9] | viability [6, 10] | inhibition [7] | inhibition [8]
CCN(CC)c1nc2cc(OC)ccc2cc1C#N | 104% | 80.5% (inactive) | 104% (inactive) | 86.1% (inactive) | 68.2% (inactive) | -14.1% (inactive) | 82.3% | 68.2% | -2.86% (inactive) | -5.24% (inactive)
Cc1ccc(-c2nc3cc(N)ccc3o2)cc1 | 104% | 115% (inactive) | 104% (inactive) | 72.6% (inactive) | 79.9% (inactive) | -1.81% (inactive) | 81.7% | 79.9% | -2.82% (inactive) | -2.17% (inactive)
CCN(CC)CCOC(=O)c1cccc(OC)c1 | 115% | 105% (inactive) | 115% (inactive) | 96.9% (inactive) | 90.2% (inactive) | -4.21% (inactive) | 94.4% | 90.2% | -5.07% (inactive) | -2.79% (inactive)
CCOC(=O)N1CCC(N2C(=O)c3ccccc3C2Nc2cccnc2)CC1 (stereo not given) | 91.5% | 104% (inactive) | 91.5% (inactive) | 112% (inactive) | 85.7% (inactive) | 0.11% (inactive) | 85.6% | 85.7% | -2.05% (inactive) | -3% (inactive)
O=c1c(-c2ccc(F)cc2)coc2c3c(ccc12)OCCO3 | 100% | 78.5% (inactive) | 100% (inactive) | 120% (inactive) | 107% (inactive) | 20% (inactive) | 86.7% | 107% | 0.13% (inactive) | -6.73% (inactive)
CCOC(=O)C(NC(=O)CC)(Nc1ccc(S(=O)(=O)Nc2onc(C)c2C)cc1)C(F)(F)F (stereo not given) | 116% | 97.5% (inactive) | 116% (inactive) | 102% (inactive) | 106% (inactive) | 8.86% (inactive) | 97% | 106% | -3.77% (inactive) | -0.48% (inactive)
CCOc1cc2oc(=O)c3c(c2cc1Cl)CCC3 | 106% | 96% (inactive) | 106% (inactive) | 102% (inactive) | 85.6% (inactive) | 8.13% (inactive) | 77.5% | 85.6% | -3.84% (inactive) | 2.38% (inactive)
O=C(NCC1CCCO1)c1cccc(N2C(=O)C3C4C=CC(C4)C3C2=O)c1 (stereo not given) | 110% | 94% (inactive) | 110% (inactive) | 98.4% (inactive) | 100% (inactive) | 10.3% (inactive) | 89.8% | 100% | -6.4% (inactive) | -9.84% (inactive)
CC(C)Oc1cccc(-c2cc(C(=O)N3CCN(S(C)(=O)=O)CC3)c3ccccc3n2)c1 | 90.5% | 94% (inactive) | 90.5% (inactive) | 64% (inactive) | 65.7% (inactive) | -9.72% (inactive) | 75.4% | 65.7% | -1.84% (inactive) | -6.03% (inactive)
Brc1ccc(C2=Nn3c(nnc3-c3ccncc3)SC2)cc1 | 94.5% | 79.5% (inactive) | 94.5% (inactive) | 82.8% (inactive) | 77.1% (inactive) | -14.3% (inactive) | 91.4% | 77.1% | -2.89% (inactive) | -0.36% (inactive)
COc1cccc(OCCSc2nnc3sc4ccccc4n23)c1 | 86% | 98% (inactive) | 86% (inactive) | 106% (inactive) | 85.3% (inactive) | -6.48% (inactive) | 91.8% | 85.3% | 2.73% (inactive) | 0.66% (inactive)
O=C(c1ccco1)N1CCN(c2c(-c3ccccc3)c3cc(Cl)ccc3[nH]c2=O)CC1 | 94% | 61.5% (inactive) | 94% (inactive) | 52.4% (inactive) | 24.5% (active) | 17.6% (inactive) | 6.86% | 24.5% | -2.11% (inactive) | 7.42% (inactive)
Cc1c(NS(=O)(=O)c2ccc3c(c2)n(C)c(=O)n3C)c(=O)n(-c2ccccc2)n1C | 113% | 93% (inactive) | 113% (inactive) | 87.3% (inactive) | 94.2% (inactive) | 3.4% (inactive) | 90.8% | 94.2% | -4.67% (inactive) | -0.98% (inactive)
Cc1nnc2ccc(N3CCC4(CC3)OCCO4)nn12 | 101% | 89.5% (inactive) | 101% (inactive) | 100% (inactive) | 108% (inactive) | 11.1% (inactive) | 96.5% | 108% | -6.22% (inactive) | -3% (inactive)
CCN1CCN(c2nc(-c3cccnc3)nc3ccccc23)CC1 | 89% | 94.5% (inactive) | 89% (inactive) | 101% (inactive) | 88.6% (inactive) | -2.89% (inactive) | 91.5% | 88.6% | -3.16% (inactive) | -0.63% (inactive)
